Laboratory results from ChEMBL document CHEMBL4350999, “Enhanced tumor retention of NTSR1-targeted agents by employing a hydrophilic cysteine cathepsin inhibitor” (Eur J Med Chem, 2019).
The source made the active and inactive calls. The rule behind the calls is not given here.

Assays:
[1] = Drug localization in endolysosomal compartment of human HT-29 cells assessed as decrease in co-localization efficiency at 5 uM incubated for 2 hrs and measured over 24 hrs using natEu labelled compound by lysotracker green staining based confocal microscopic analysis relative to control; assay type: ADME, subcellular; details: ht-29, 5 µM
Summary of the method: (§1)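 HT-29 cells (1.25 × 10^5/well) loaded with natEu conjugate (5 μM), washed, then chased in fresh medium up to 24 h. Lysotracker Green (100 nM) applied 2 h before each read; cells fixed and imaged confocally at 405/488 nm. Per-cell mean fluorescence and Lysotracker co-localization quantified.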

[2] = Drug retention in human HT-29 cells assessed as increase in mean fluorescence intensity at 5 uM incubated for 2 hrs and measured at 2 to 4 hrs using natEu labelled compound by lysotracker green staining based confocal microscopic analysis; assay type: ADME, cell-based; details: ht-29, 2 h; summary of the method: as §1
[3] = Drug uptake in brain of SCID mouse xenografted with human HT-29 cells using 177Lu labelled compound at 0.37 MBq/mouse, iv co-treated with D-lysine at 40 mg/kg measured at 24 hrs by gamma counter analysis; assay type: ADME, organism-based; details: in vivo
Summary of the method: (§2)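 Female SCID mice bore s.c. HT-29 xenografts (5 × 10^6 cells in Matrigel, about 80 mm3). D-lysine 40 mg/kg was co-injected i.v. with 10 μCi (0.37 MBq) of purified 177Lu-conjugate. Tissues were harvested at 24 h, weighed and gamma-counted, reported as %ID/g; mean ± SD, n = 5.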

[4] = Drug uptake in pancreas of SCID mouse xenografted with human HT-29 cells using 177Lu labelled compound at 0.37 MBq/mouse, iv co-treated with D-lysine at 40 mg/kg measured at 24 hrs by gamma counter analysis; assay type: ADME, organism-based; details: in vivo; summary of the method: as §2
Procathepsin L = Procathepsin L (Homo sapiens, UniProt P07711); experiment: Binding affinity to human liver cathepsin L assessed as protein-conjugate adduct formation at 0.74 MBq incubated for 30 mins in presence of DOTA-beta-ala-[N-alpha-Me8, Dmt11, Tle12] NT6-13 using 177Lu labelled compound by SDS-PAGE analysis; details: 0.74 M
Chain of Procathepsin L (P07711 114-333 limits assumed): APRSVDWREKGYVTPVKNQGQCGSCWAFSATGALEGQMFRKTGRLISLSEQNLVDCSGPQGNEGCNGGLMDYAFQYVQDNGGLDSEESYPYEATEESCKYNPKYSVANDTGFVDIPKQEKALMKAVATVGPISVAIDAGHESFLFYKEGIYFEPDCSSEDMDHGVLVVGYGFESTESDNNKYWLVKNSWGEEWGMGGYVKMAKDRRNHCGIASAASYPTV
Summary of the method: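 Purified human liver CatB or CatL (3 nM) in 50 mM sodium acetate/1 mM EDTA pH 5.0 incubated 30 min with 177Lu conjugate (500,000 cpm) in Tris/MgCl2/DTT buffer pH 5.5, alone or with E-64 (10 μM) or N1 (20 μM). Mixtures heated 85 °C 2 min, run on 16% tris-glycine gel at 110 V for 90 min, and read by phosphor autoradiography.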

[5] = Ratio of drug uptake in SCID mouse xenograted with human HT-29 cells assessed as tumour retention to drug uptake in muscle of SCID mouse xenografted with human HT-29 cells cotreated with D-lysine at 40 mg/kg measured after 24 hrs using 177Lu labelled compound; assay type: ADME, organism-based, Tumor/Muscle; details: in vivo
Cathepsin B [6] = molecular target: T1, Cathepsin B (Homo sapiens, UniProt P07858); experiment: Binding affinity to cathepsin B in human HT-29 cells assessed as intracellular adduct formation at 0.74 MBq incubated for 4 hrs in presence of DOTA-beta-ala-[N-alpha-Me8, Dmt11, Tle12] NT6-13 using 177Lu labelled compound by SDS-PAGE analysis; assay type: cell-based; parameters: dose or concentration left out as unconfirmed
Summary of the method: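 HT-29 cells (1 × 10^6/well) incubated 4 h at 37 °C with 177Lu conjugate (20 μCi, 0.74 MBq) in 1 mL medium, with or without E-64 (10 μM) or NTSR1 peptide N1 (20 μM). Cells washed and refed; at set times cells pooled, RIPA-lysed with protease inhibitor. Lysates heated 85 °C 2 min, run on 16% tris-glycine SDS-PAGE, and phosphor autoradiography taken after 72 h exposure.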

[7] = Drug uptake in bone of SCID mouse xenografted with human HT-29 cells pretreated for 1 hr with colchicine at 1 mg/kg, ip followed by 177Lu labelled compound at 0.37 MBq/mouse, iv measured at 24 hrs by gamma counter analysis; assay type: ADME, organism-based, Bone element; details: in vivo
Summary of the method: (§3)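 HT-29 flank xenografts in female SCID mice (5 × 10^6 cells in Matrigel, about 80 mm3). Colchicine 1 mg/kg was given i.p. before a tail-vein injection of 10 μCi (0.37 MBq) of purified 177Lu-conjugate. Tissues were taken at 24 h, weighed and gamma-counted as %ID/g; mean ± SD, n = 5.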

[8] = Ratio of drug uptake in SCID mouse xenograted with human HT-29 cells assessed as tumour retention to drug uptake in pancreas of SCID mouse xenografted with human HT-29 cells cotreated with D-lysine at 40 mg/kg measured after 24 hrs using 177Lu labelled compound; assay type: ADME, organism-based, Tumor/Pancreas; details: in vivo
Cathepsin B [9] = molecular target: T1, Cathepsin B; experiment: Inhibition of human liver cathepsin B assessed as inhibition constant using Z-Arg-Arg-AMC as substrate measured every 5 mins for 1 hr by fluorescence assay
[10] = Drug uptake in small intestine of SCID mouse xenografted with human HT-29 cells using 177Lu labelled compound at 0.37 MBq/mouse, iv co-treated with D-lysine at 40 mg/kg measured at 24 hrs by gamma counter analysis; assay type: ADME, organism-based; details: in vivo
[11] = Ratio of drug uptake in SCID mouse xenograted with human HT-29 cells assessed as tumour retention to drug uptake in kidney of SCID mouse xenografted with human HT-29 cells cotreated with D-lysine at 40 mg/kg measured after 24 hrs using 177Lu labelled compound; assay type: ADME, organism-based, Tumor/Kidney; details: in vivo
Summary of the method: (§4)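 HT-29 s.c. xenografts in female SCID mice. 177Lu conjugate given i.v. by tail vein at 10 μCi (0.37 MBq)/mouse, co-injected with D-lysine 40 mg/kg. Tissues were taken at 24 h, weighed and gamma counted. Uptake expressed as %ID/g (n = 5, mean ± SD); tumor-to-tissue ratios derived from these values.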

[12] = Drug uptake in muscle of SCID mouse xenografted with human HT-29 cells pretreated for 1 hr with colchicine at 1 mg/kg, ip followed by 177Lu labelled compound at 0.37 MBq/mouse, iv measured at 24 hrs by gamma counter analysis; assay type: ADME, organism-based, Muscle tissue; details: in vivo; summary of the method: as §3
[13] = Drug excretion in SCID mouse xenografted with human HT-29 cells using 177Lu labelled compound at 0.37 MBq/mouse, iv co-treated with D-lysine at 40 mg/kg measured at 24 hrs by gamma counter analysis; assay type: ADME, organism-based; details: in vivo
Summary of the method: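 Female SCID mice bearing s.c. flank HT-29 xenografts (5 × 10^6 cells in Matrigel, ~80 mm3). Given 10 μCi (0.37 MBq) 177Lu conjugate i.v. by tail vein; groups sacrificed at 4, 24, 72 h. Tissues weighed and gamma-counted as %ID/g, excretion as %ID; n = 5, mean ± SD. Blocking arms: colchicine 1 mg/kg i.p. beforehand, or D-lysine 40 mg/kg co-injected.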

[14] = Drug uptake in small intestine of SCID mouse xenografted with human HT-29 cells pretreated for 1 hr with colchicine at 1 mg/kg, ip followed by 177Lu labelled compound at 0.37 MBq/mouse, iv measured at 24 hrs by gamma counter analysis; assay type: ADME, organism-based; details: in vivo; summary of the method: as §3
[15] = Ratio of drug uptake in SCID mouse xenograted with human HT-29 cells assessed as tumour retention to drug uptake in blood of SCID mouse xenografted with human HT-29 cells cotreated with D-lysine at 40 mg/kg measured after 24 hrs using 177Lu labelled compound; assay type: ADME, organism-based, Tumor/Blood; summary of the method: as §4

Structure (SMILES): Cc1cc(O)cc(C)c1C[C@H](NC(=O)[C@@H]1CCCN1C(=O)[C@H](CCCNC(=N)N)NC(=O)[C@H](CCCNC(=N)N)N(C)C(=O)[C@@H]1CCCN1C(=O)[C@H](CCCCN)NC(=O)[C@@H](CO)NC(=O)[C@@H](CO)NC(=O)[C@@H](CO)NC(=O)[C@H](Cc1cn(CCNC(=O)[C@H](CCCNC(=N)N)NC(=O)[C@H](CC(C)C)NC(=O)CCC(=O)O)nn1)NC(=O)CN1CCN(CC(=O)O)CCN(CC(=O)O)CCN(CC(=O)O)CC1)C(=O)N[C@H](C(=O)N[C@@H](CC(C)C)C(=O)O)C(C)(C)C
- Drug uptake [1]: 20%

Structure (SMILES): Cc1cc(O)cc(C)c1C[C@H](NC(=O)[C@@H]1CCCN1C(=O)[C@H](CCCNC(=N)N)NC(=O)[C@H](CCCNC(=N)N)N(C)C(=O)[C@@H]1CCCN1C(=O)[C@H](CCCCN)NC(=O)[C@@H](CO)NC(=O)[C@@H](CO)NC(=O)[C@@H](CO)NC(=O)[C@H](Cc1cn(CCNC(=O)[C@H](CCCNC(=N)N)NC(=O)[C@H](CC(C)C)NC(=O)C2OC2C(=O)O)nn1)NC(=O)CN1CCN(CC(=O)O)CCN(CC(=O)O)CCN(CC(=O)O)CC1)C(=O)N[C@H](C(=O)N[C@@H](CC(C)C)C(=O)O)C(C)(C)C (stereo partly specified)
- Drug uptake [2]: Not Active
- Drug uptake [3]: 0.02 % ID/g
- Drug uptake [4]: 0.14 % ID/g
- Activity (Procathepsin L): Active
- Ratio [5]: 250
- Activity (Cathepsin B [6]): inactive
- Drug uptake [7]: 0.36 % ID/g
- Ratio [8]: 75
- Ki (Cathepsin B [9]): 110 nM
- Drug uptake [10]: 1.47 % ID/g
- Ratio [11]: 0.2
- Drug uptake [12]: 0.06 % ID/g
- Drug excretion [13]: 83 %ID
- Drug uptake [14]: 2.2 % ID/g
- Kp at 24 h [15]: 299
